These results are taken from ChEMBL document CHEMBL1944627, “[¹⁸F]GE-180: a novel fluorine-18 labelled PET tracer for imaging Translocator protein 18 kDa (TSPO)” (Bioorg Med Chem Lett, 2012).

The target of one series is Translocator protein (Rattus norvegicus, UniProt P16257). The experiment in a line: Displacement of [3H]PK11195 from TSPO receptor in Wistar rat heart homogenate after 15 mins. Format: tissue-based. Background: Loss of bound radioactivity is the signal in a displacement assay; it reports binding, not function.
Sequence of Translocator protein (P16257 whole entry, looked up): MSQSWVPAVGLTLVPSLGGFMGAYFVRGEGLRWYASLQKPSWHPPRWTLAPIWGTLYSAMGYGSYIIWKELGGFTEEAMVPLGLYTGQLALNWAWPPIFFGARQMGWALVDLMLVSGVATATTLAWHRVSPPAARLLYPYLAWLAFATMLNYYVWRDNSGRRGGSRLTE
Another series relates to Rattus norvegicus. The experiment in a line: Biodistribution in Sprague-Dawley rat olfactory bulbs at 1 to 3 MBq, iv after 30 mins by gamma counting. Format: ADME, organism-based, Olfactory bulb. The following applies: in vivo, 0.5 h. The method in brief:
(§1)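 Tracer formulated in Dulbecco's PBS and given iv, about 1–3 MBq at 10 MBq/mL, under 4% isoflurane, to naive rats (n = 3). Animals were killed at set times after injection. Brain was dissected into regions including striatum and olfactory bulbs, and activity was counted by gamma counter. Values are % id/g, and regional ratios were taken between times or regions.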

Series [1] is described as follows: Metabolic stability in Sprague-Dawley rat brain assessed as compound remaining at 1 to 3 MBq, iv after 30 mins by HPLC analysis. Format: ADME, organism-based. Particulars: read-out: Stability.
Series [2] can be described thus: Ratio of drug uptake in olfactory bulb to striatum in Sprague-Dawley rat at 1 to 3 MBq, iv after 30 mins by gamma counting. Particulars: in vivo, 0.5 h.
Series [3] is described as follows: Ratio of drug uptake in striatum in Sprague-Dawley rat at 1 to 3 MBq, iv after 2 mins to drug uptake in striatum in Sprague-Dawley rat at 1 to 3 MBq, iv after 30 mins. The following applies: in vivo.
A further series deals with Brain. The experiment in a line: Biodistribution in Sprague-Dawley rat whole brain at 1 to 3 MBq, iv after 2 mins by gamma counting. It counts as ADME, organism-based. Particulars: in vivo. In short, it runs like this:
as §1

Series [4] can be described thus: Metabolic stability in Sprague-Dawley rat brain assessed as compound remaining at 1 to 3 MBq, iv after 60 mins by HPLC analysis. The following applies: read-out: Stability. Format: ADME, organism-based. In short, it runs like this:
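Radiotracer was injected iv into rats. Brain and plasma were sampled at 10, 30 and 60 min post injection to follow metabolic fate. Brain radioactivity at 60 min is expressed as % parent tracer remaining.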

Take `CCN(CC)C(=O)C1Sc2ccccc2-c2c1c1ccccc1n2CCF` (stereo not given): on Translocator protein, the affinity, expressed as Ki, was 0.67 nM. The same compound registered a Drug uptake in the series with Rattus norvegicus of 0.17 % ID/g. In series [1], the remaining at 0.5 h amounted to 95%. In addition, the Ratio in series [2] is reported as 1.42; in series [3] it was 2.16.

With `CCN(CC)C(=O)C1CCCc2c1c1ccccc1n2CC[18F]` (stereo not given), the Drug uptake was 0.53 % ID/g in the series on Brain and 0.39 % ID/g in the series with Rattus norvegicus. The remaining at 1 h in series [4] amounted to 62%. Further, the figures for the Ratio in series [2] and in series [3] were 3.25 and 4.08, respectively.

As for `CCN(CC)C(=O)C1CCCc2c1c1cc(OC)ccc1n2CC[18F]` (stereo not given), the Drug uptake in the series with Brain was determined as 0.39 % ID/g; in the series with Rattus norvegicus, 0.31 % ID/g. In addition, in series [4], the remaining at 1 h stood at 76%. The Ratio in series [2] came to 3.88; in series [3], 4.25.

`CCN(Cc1ccccc1)C(=O)C1CCCc2c1c1ccccc1n2CC[18F]` (stereo not given): the values for the Drug uptake in the series with Brain and in the series with Rattus norvegicus were 0.48 % ID/g and 0.34 % ID/g, respectively. Further, the remaining at 1 h in series [4] was 76%. The Ratio in series [2] is reported as 3.4; in series [3], 4.3.
